The text below walks through data of the array DNA melting data of Ke et al. (doi:10.1101/2024.01.08.574731).

A short description of data set [1]: melting temperature; fluorescence melt of hairpins on a sequencing array, two-state fit, raised by 9.35 °C to match UV melts. As to conditions: sodium 0.088 M. A digest of the protocol: (§1)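 Hairpins were imaged by Cy3 fluorescence on a sequenced MiSeq flow cell with annealed Cy3 and quencher oligos, in 50 mM Na-HEPES pH 8.0, 25 mM NaCl, in 2.5 °C steps up to 60 °C. Bootstrapped two-state fits of normalised signals gave melting temperature and folding enthalpy. Four replicates were combined by inverse variance, and fitted temperatures were raised by 9.35 °C to match UV melts.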

Data set [2] can be described thus: folding enthalpy; higher = less favourable; fluorescence melt of hairpins on a sequencing array, two-state fit. To be noted: sodium 0.088 M. Summed up:
as §1

For the sequence GATCCCTAGGGGGATC ((((((....)))))), the Tm in data set [1] amounted to 60.4 °C. Besides, in data set [2], the folding enthalpy was -34.8 kcal/mol.
In the same order, the values of GCATCCGGAAACGGATAC (.(((((....))))).) are 39.7 °C and -16.9 kcal/mol.
The matching figures for GTAACGCGAAAGCGTAC (((.(((....)))))): 49 °C and -10.6 kcal/mol.
On to GCAGCGGGAAACCACTGC ((((.((....)).)))), for which the Tm in data set [1] turned out to be 52.2 °C. For the same sequence, in data set [2], the folding enthalpy was -43.3 kcal/mol.
Regarding GTCTTCGAAAGAAGGAC ((((((....))).))), the Tm in data set [1] was found to be 41.6 °C. Also, the folding enthalpy in data set [2] was -16.4 kcal/mol.
With GCGATGGATCGC ((((....)))), in data set [1], the Tm was 52.8 °C. In addition, in data set [2], the folding enthalpy was -22.8 kcal/mol.
In the same order, the values of GATCTGTGAACAGATC ((((((....)))))) are 52.9 °C and -43 kcal/mol.
The matching figures for GGACAGCGAAAGCTCTCC (((.(((....))).))): 38.4 °C and -18.3 kcal/mol.
For the sequence GCGACGCGAAAGCGCGGC ((..(((....)))..)), in data set [1], the Tm turned out to be 55.7 °C. Moreover, the folding enthalpy in data set [2] is -13.1 kcal/mol.
The matching figures for GCGGCCGGAAACGGCCAC (.(((((....))))).): 53 °C and -9.59 kcal/mol.
With GATCTCATCGAGATC ((((((...)))))), the Tm in data set [1] was 55.8 °C. For the same sequence, the folding enthalpy in data set [2] was -36.1 kcal/mol.
The matching figures for GATCCGTCGGCGGATC ((((((....)))))): 59 °C and -39.3 kcal/mol.
As to GTACGCGAAAGCGAATAC ((((((....)))..))), the Tm in data set [1] stood at 31.9 °C. Also, in data set [2], the folding enthalpy is -8.59 kcal/mol.
For GATAATGGAAACATTACC (.(((((....))))).), the Tm in data set [1] worked out at 22.6 °C. In data set [2], the folding enthalpy is -9.26 kcal/mol.
In the same order, the values of GCCTTGGCGAAAGCCGGC (((..(((....)))))) are 56.9 °C and -12.9 kcal/mol.
The matching figures for CGGGCGGAAACGCTGCCG ((((((....)))..))): 45.8 °C and -16.8 kcal/mol.
The matching figures for GCCTAGCGAAAGCCGGGC (((..((....))..))): 57.1 °C and -20.1 kcal/mol.
As for GATCATAAGGATGATC ((((((....)))))), the Tm in data set [1] was 45.3 °C. Moreover, in data set [2], the folding enthalpy was -32.5 kcal/mol.
For the sequence GGTACTGGAAACGGTATC (.(((.(....).))).), the Tm in data set [1] came out at 27.7 °C. The folding enthalpy in data set [2] is -13 kcal/mol.
As for GCGTGCGGAAACGCACAC (.(((((....))))).), the Tm in data set [1] was found to be 50.3 °C. For the same sequence, the folding enthalpy in data set [2] was -8.53 kcal/mol.
As for GATTCACGAAAGTGCATC (((.(((....))).))), the Tm in data set [1] was determined as 40.2 °C. In addition, the folding enthalpy in data set [2] was -26.4 kcal/mol.
In the same order, the values of GCGATTGTTCGC ((((....)))) are 51.6 °C and -24.5 kcal/mol.
Turning to GGTAACGGAAACGTTGCC ((.((((....)))).)), in data set [1], the Tm turned out to be 53.8 °C. The folding enthalpy in data set [2] is -50.5 kcal/mol.
The matching figures for GCTGCTGGAAACAGTAGC (((.(((....))).))): 54.3 °C and -43.1 kcal/mol.
GTGGAACCGAAAGGTCAC (((..(((....)))))): in data set [1], the Tm stood at 42.3 °C. The folding enthalpy in data set [2] is -21.9 kcal/mol.
As to GGGACAGGAAACTGTCTC (.(((((....))))).), in data set [1], the Tm was determined as 51.1 °C. Besides, the folding enthalpy in data set [2] was -28.1 kcal/mol.
Regarding GTGTGGCGAAAGCCTCAC (((.(((....))).))), the Tm in data set [1] was determined as 58.9 °C. In data set [2], the folding enthalpy was -29.7 kcal/mol.
In the same order, the values of GTACACCGAAAGGTTAC (((.(((....)))))) are 39.9 °C and -20.5 kcal/mol.
As to GCTAACGCGAAAGCGAGC (((..(((....)))))), the Tm in data set [1] worked out at 45.2 °C. Besides, the folding enthalpy in data set [2] was -15.2 kcal/mol.
The matching figures for GCTGTGCGAAAGCCCCGC ((.(.((....)).).)): 31.1 °C and -12.5 kcal/mol.
In the same order, the values of GCGACACTTCGC ((((....)))) are 52.1 °C and -26.7 kcal/mol.
GTCGATCGAAAGATGAC (((.(((....)))))): the Tm in data set [1] worked out at 43.7 °C. The folding enthalpy in data set [2] was -26.9 kcal/mol.
GAAAAACGAAAGTTCTTC (((.(((....))).))): in data set [1], the Tm came to 28.2 °C. For the same sequence, the folding enthalpy in data set [2] was -13.4 kcal/mol.
In the same order, the values of GGGGTTCGAAAGAACCC (((.(((....)))))) are 69.3 °C and -17.9 kcal/mol.
As to GTCCTCGAAAGAGAAGAC ((((((....)))..))), the Tm in data set [1] came to 32.2 °C. For the same sequence, the folding enthalpy in data set [2] was -19.8 kcal/mol.
The matching figures for GCCGCCGAAAGGCTGGC ((((((....))).))): 69.2 °C and -20.8 kcal/mol.
For GACAAGAAATTGTC (((((....))))), the Tm in data set [1] was 37.2 °C. In addition, the folding enthalpy in data set [2] was -17.2 kcal/mol.
In the same order, the values of GCTACCCGAAAGGGAGC (((.(((....)))))) are 55.5 °C and -23.1 kcal/mol.
With GTAACCCGAAAGGGGTAC (((.(((....))).))), in data set [1], the Tm is 57.6 °C. The folding enthalpy in data set [2] is -30.9 kcal/mol.
In the same order, the values of GGCTCTGCGAAAGCAGCC (((..(((....)))))) are 40.6 °C and -9.66 kcal/mol.
On to GGAAGCGAAAGCTCCTCC ((((((....)))..))), for which the Tm in data set [1] is 51.3 °C. For the same sequence, the folding enthalpy in data set [2] is -16.8 kcal/mol.
In the same order, the values of GCGGGGCGAAAGCCAGGC ((..(((....)))..)) are 59.1 °C and -17.5 kcal/mol.
GATCGTACCCACGATC ((((((....)))))): the Tm in data set [1] was determined as 54.1 °C. Also, in data set [2], the folding enthalpy was -40 kcal/mol.
In the same order, the values of GTTCTGACGAAAGTCAAC (((..(((....)))))) are 25.2 °C and -8.85 kcal/mol.
In the same order, the values of GTTTGCCGAAAGGCAAC (((.(((....)))))) are 50.4 °C and -10.7 kcal/mol.
In the same order, the values of GTTAGCGGAAACGTTGAC ((.(.((....)).).)) are 30 °C and -14.7 kcal/mol.
With CGATCGGAAACGAGTCG ((((((....))).))), in data set [1], the Tm was determined as 39.9 °C. For the same sequence, the folding enthalpy in data set [2] was -24.7 kcal/mol.
GTACTCGAAAGAGTATAC ((((((....)))..))): the Tm in data set [1] came out at 39.3 °C. Besides, in data set [2], the folding enthalpy is -13.3 kcal/mol.
In the same order, the values of CGACCGGAAACGGGATCG ((((((....)))..))) are 38.8 °C and -15.7 kcal/mol.
As to GATTCAGGAAACTGGATC (((.(((....))).))), the Tm in data set [1] is 41.9 °C. The folding enthalpy in data set [2] was -36.7 kcal/mol.
On to GCTTCCGGAAACGGAGGC ((.((((....)))).)), for which the Tm in data set [1] worked out at 54.6 °C. Further, the folding enthalpy in data set [2] is -36.4 kcal/mol.
In the same order, the values of GGAGCCGGAAACGGTTCC (((.(((....))).))) are 58.5 °C and -45.1 kcal/mol.
In the same order, the values of GTAACGGCGAAAGCCTAC (((..(((....)))))) are 20.7 °C and -9.07 kcal/mol.
In the same order, the values of GCTTAGCCGAAAGGCAGC (((..(((....)))))) are 45.5 °C and -16.4 kcal/mol.
In the case of GATCTAGAGCTAGATC ((((((....)))))), the Tm in data set [1] amounted to 39.4 °C. In data set [2], the folding enthalpy was -29.4 kcal/mol.
In the same order, the values of GCGAGTTTTCGC ((((....)))) are 53.3 °C and -16.5 kcal/mol.
The matching figures for GGGTGTGGAAACATACCC ((((.((....)).)))): 52.1 °C and -45.6 kcal/mol.
In the same order, the values of GGGTCTGAAAAGACCC ((((((....)))))) are 68.4 °C and -26 kcal/mol.
For GCGTGGCGAAAGCACCGC (((..((....))..))), the Tm in data set [1] is 62.2 °C. Further, in data set [2], the folding enthalpy is -31.9 kcal/mol.
For GTATCGGGAAACCGGTAC (((.(((....))).))), the Tm in data set [1] is 48.9 °C. Further, in data set [2], the folding enthalpy is -32 kcal/mol.
With GACCCAGGAAACTGGGCC (.(((((....))))).), in data set [1], the Tm amounted to 47.9 °C. Besides, the folding enthalpy in data set [2] is -16.5 kcal/mol.
In the same order, the values of GCTGGCGGAAACGTCGGC ((.(.((....)).).)) are 53.1 °C and -38.7 kcal/mol.
Consider GGACGAGAAATCGTCC ((((((....)))))), for which the Tm in data set [1] worked out at 60.2 °C. Besides, the folding enthalpy in data set [2] was -47 kcal/mol.
Turning to GGTTGTGGAAACACGACC (((.(((....))).))), the Tm in data set [1] came to 54.5 °C. Further, the folding enthalpy in data set [2] is -43.2 kcal/mol.
Consider GGCGTGGGAAACCGTGCC (((..((....))..))), for which the Tm in data set [1] is 49.1 °C. The folding enthalpy in data set [2] was -32.1 kcal/mol.
The matching figures for GTGCGCGGAAACACGCAC (((((.(....).))))): 59.7 °C and -46.6 kcal/mol.
The matching figures for GCTATCGAAAGATACAGC ((((((....)))..))): 32.6 °C and -20.8 kcal/mol.
In the same order, the values of GTGATCCGAAAGGAACAC (((.(((....))).))) are 53.6 °C and -27.5 kcal/mol.
As to GATCAGCAGGCTGATC ((((((....)))))), in data set [1], the Tm amounted to 59.2 °C. For the same sequence, the folding enthalpy in data set [2] was -42.1 kcal/mol.
In the case of GATCTTTGAGAAGATC ((((((....)))))), in data set [1], the Tm was determined as 46 °C. The folding enthalpy in data set [2] is -31.6 kcal/mol.
In the same order, the values of GGGACCGCGAAAGCGCCC (((..(((....)))))) are 39.2 °C and -12.5 kcal/mol.
The matching figures for GCGCACGAAAGTGGTCGC ((((((....)))..))): 53.4 °C and -13.8 kcal/mol.
In the same order, the values of GTATACGAAAGTAGTAC ((((((....))).))) are 29.6 °C and -11.7 kcal/mol.
Regarding GAACGCGAAAGCGGGTTC ((((((....)))..))), the Tm in data set [1] was found to be 47.1 °C. The folding enthalpy in data set [2] is -11.9 kcal/mol.
